Results as given in ChEMBL document CHEMBL1795268, “Synthesis and antimicrobial activity of some novel dicationic sulphonophanes” (2011).
In brackets after ≈: the same amount, converted by molar mass. Activity calls are given as the source filed them. No cut-off for these calls is given here.

Experiments:
Escherichia coli = test: Antimicrobial activity against Escherichia coli after 24 hrs by agar well diffusion assay; type: functional
In short: (§1)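 Bacterial isolates from a university culture collection were grown in Mueller-Hinton broth for 8 h at 37 °C, then swabbed onto nutrient agar plates. Test solutions went into wells cut in the agar, with commercial antibiotics as positive reference. Plates were incubated at 37 °C for 24 h, and the MIC was read from the zones of inhibition.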

Staphylococcus aureus = test: Antimicrobial activity against Staphylococcus aureus after 24 hrs by agar well diffusion assay; type: functional; in short: as §1
Vibrio cholerae = test: Antimicrobial activity against Vibrio cholerae after 24 hrs by agar well diffusion assay; type: functional
Bacillus subtilis = test: Antimicrobial activity against Bacillus subtilis after 24 hrs by agar well diffusion assay; type: functional; in short: as §1
Proteus vulgaris = test: Antimicrobial activity against Proteus vulgaris after 24 hrs by agar well diffusion assay; type: functional; in short: as §1
Candida albicans = test: Antifungal activity against Candida albicans after 48 hrs by agar well diffusion assay; type: functional
In short: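 C. albicans, kept on Sabouraud's dextrose agar, was grown in Sabouraud's dextrose broth at 37 °C for 8 h to make the inoculum for agar well diffusion. The MIC was recorded.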

[1] = target: Gyrase B (Escherichia coli) (UniProt Q6S6F1); test: Inhibition of Escherichia coli DNA gyrase B

Compound | MIC (Escherichia coli) [µg/mL] | MIC (Staphylococcus aureus) [µg/mL] | MIC (Vibrio cholerae) [µg/mL] | MIC (Bacillus subtilis) [µg/mL] | MIC (Proteus vulgaris) [µg/mL] | MIC (Candida albicans) [µg/mL] | inhibition [1]
O=C(O)c1cn(C2CC2)c2cc(N3CCNCC3)c(F)cc2c1=O [CIPROFLOXACIN] | 5 (≈ 15.1 µM) | 5 (≈ 15.1 µM) | 10 (≈ 30.2 µM) | 5 (≈ 15.1 µM) | 10 (≈ 30.2 µM) | – | –
O=C1c2ccc(cc2)C[n+]2ccn(c2)Cc2ccc(cc2)S(=O)(=O)c2ccc(cc2)Cn2cc[n+](c2)Cc2ccc(cc2)C(=O)c2cccc1c2.[Br-].[Br-] | 30 | 40 | 30 | 35 | 25 | 15 | –
O=S1(=O)c2ccc(cc2)Cn2cc[n+](c2)Cc2cccc(c2)C[n+]2ccn(c2)Cc2ccc1cc2.[Br-].[Br-] | 55 | 30 | 35 | 20 | 40 | 40 | –
Clc1ccccc1C(c1ccccc1)(c1ccccc1)n1ccnc1 [CLOTRIMAZOLE] | – | – | – | – | – | 5 (≈ 14.5 µM) | –
O=S1(=O)c2ccc(cc2)Cn2cc[n+](c2)Cc2ccc(cc2)C[n+]2ccn(c2)Cc2ccc1cc2.[Br-].[Br-] | 60 | 25 | 70 | 30 | 40 | 25 | –
O=S1(=O)c2ccc(cc2)Cn2cc[n+](c2)Cc2ccccc2C[n+]2ccn(c2)Cc2ccc1cc2.[Br-].[Br-] | 30 | 40 | 35 | 40 | 60 | 20 | –
COc1cc2c(OC)cc1C[n+]1ccn(c1)Cc1ccc(cc1)S(=O)(=O)c1ccc(cc1)Cn1cc[n+](c1)C2.[Br-].[Br-] | 30 | 10 | 40 | 15 | 30 | 10 | –
O=S1(=O)c2ccc(cc2)Cn2cc[n+](c2)Cc2ccc(cc2)-c2cccc(c2)-c2ccc(cc2)C[n+]2ccn(c2)Cc2ccc1cc2.[Br-].[Br-] | 25 | 30 | 25 | 15 | 20 | 5 | –
O=C1c2ccc(cc2)C[n+]2ccn(c2)Cc2ccc(cc2)S(=O)(=O)c2ccc(cc2)Cn2cc[n+](c2)Cc2ccc1cc2.[Br-].[Br-] | 25 | 15 | 5 | 15 | 30 | 5 | Active
O=S1(=O)c2ccc(cc2)Cn2cc[n+](c2)Cc2ccc(cc2)S(=O)(=O)c2ccc(cc2)C[n+]2ccn(c2)Cc2ccc1cc2.[Br-].[Br-] | 15 | 5 | 10 | 10 | 15 | 5 | Active
